Results: ChEMBL document CHEMBL1641443, “Design, synthesis and biological evaluation of small molecule inhibitors of CD4-gp120 binding based on virtual screening” (Bioorg Med Chem, 2011)

These compounds were tested against Envelope glycoprotein gp160 (Human immunodeficiency virus type 1 group M subtype B (isolate YU-2)(HIV-1), UniProt P35961) (assay: Binding affinity to HIV1 YU2 gp120 by isothermal titration calorimetry assay). Settings: not given; call rule not given here.
Set-up: species or system Human immunodeficiency virus type 1 (isolate YU2)
Method in brief: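 ITC at 25 °C. Cell held gp120 at about 2 μM in PBS pH 7.4 with 2% DMSO. Heat per injection taken from the integrated signal. Kd from a single run unless noted otherwise.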

Row | SMILES | Kd
1 | CC1(C)CC(NC(=O)C(=O)Nc2ccc(Cl)c(F)c2)CC(C)(C)C1 | Not Active
2 | CC1(C)C2CCC1(C)C(NC(=O)C(=O)Nc1ccc(Cl)c(F)c1)C2 (centres undefined) | Not Active
3 | O=C(Nc1ccc(Cl)c(F)c1)C(=O)NC1CCc2[nH]ncc2C1 (centres undefined) | Not Active
4 | O=C(Nc1ccc(Cl)c(F)c1)C(=O)N[C@@H]1CCN(Cc2ccccc2)C1 | Not Active

Same assay, conditions: read-out: Kd

Row | SMILES | Kd [µM]
5 | CCCN1CCCC(NC(=O)C(=O)Nc2ccc(Cl)c(F)c2)C1 (centres undefined) | 3.3
6 | CC1(C)CC(CNC(=O)C(=O)Nc2ccc(Cl)c(F)c2)CC(C)(C)N1 | 2.2
7 | CN1CCC(NC(=O)C(=O)Nc2ccc(Cl)c(F)c2)CC1 | 9.4
8 | CCCN1CCC(NC(=O)C(=O)Nc2ccc(Cl)c(F)c2)CC1 | 4.2
9 | CC(C)N1CCC(NC(=O)C(=O)Nc2ccc(Cl)c(F)c2)CC1 | 1.9
10 | O=C(NCC1CCNCC1)C(=O)Nc1ccc(Cl)c(F)c1 | 3
11 | CN1CCC(CNC(=O)C(=O)Nc2ccc(Cl)c(F)c2)CC1 | 4.3
12 | CC1(C)CC(NC(=O)C(=O)Nc2ccc(Cl)c(F)c2)CC(C)(C)O1 | 1
13 | CN1CCCC(NC(=O)C(=O)Nc2ccc(Cl)c(F)c2)C1 (centres undefined) | 4.2
14 | CN1CCCC(CNC(=O)C(=O)Nc2ccc(Cl)c(F)c2)C1 (centres undefined) | 2.5
15 | CC(C)N1CCCCC1CCNC(=O)C(=O)Nc1ccc(Cl)c(F)c1 (centres undefined) | 2.3
16 | Cc1n[nH]c(C)c1CNC(=O)C(=O)Nc1ccc(Cl)c(F)c1 | 4
17 | O=C(NC[C@@]12CCC[C@@H]1CNC2)C(=O)Nc1ccc(Cl)c(F)c1 | 3.1
18 | O=C(NCC1NCCc2ccccc21)C(=O)Nc1ccc(Cl)c(F)c1 (centres undefined) | 1.2
19 | CCN1CCCC1CNC(=O)C(=O)Nc1ccc(Cl)c(F)c1 (centres undefined) | 2.1
20 | O=C(Nc1ccc(Cl)c(F)c1)C(=O)NC1CCNC2(CCC2)C1 (centres undefined) | 0.6
21 | C[C@@H]1CCC[C@H](C)N1CCNC(=O)C(=O)Nc1ccc(Cl)c(F)c1 | 1.6
22 | O=C(NCC1CCCN(CCO)C1)C(=O)Nc1ccc(Cl)c(F)c1 (centres undefined) | 3.2
23 | CC1(C)O[C@@H](CN)[C@H](CNC(=O)C(=O)Nc2ccc(Cl)c(F)c2)O1 | 2.6

What follows are compounds tested on Human immunodeficiency virus 1 (assay: Antiviral activity against recombinant HIV1 YU2 in Cf2Th-CCR5 cells assessed as viral infectivity by luciferase assasy relative to JRC-II-191). Settings: not given.
Type: functional, isolate YU2

Row | SMILES | fold change (FC)
24 | CCCN1CCCC(NC(=O)C(=O)Nc2ccc(Cl)c(F)c2)C1 (centres undefined) | 0.5
25 | CC1(C)CC(NC(=O)C(=O)Nc2ccc(Cl)c(F)c2)CC(C)(C)N1 | 1
26 | CC1(C)CC(CNC(=O)C(=O)Nc2ccc(Cl)c(F)c2)CC(C)(C)N1 | 0.09
27 | CC1(C)CC(NC(=O)CC(=O)Nc2ccc(Br)cc2)CC(C)(C)N1 | 0
28 | CC1(C)CC(NC(=O)CCC(=O)Nc2ccc(Br)cc2)CC(C)(C)N1 | 0
29 | CN(C(=O)C(=O)NC1CC(C)(C)NC(C)(C)C1)c1ccc(Cl)cc1 | 0
30 | CN(C(=O)C(=O)Nc1ccc(Cl)c(F)c1)C1CC(C)(C)NC(C)(C)C1 | 0
31 | CC1(C)CC(NCC(=O)Nc2ccc(Cl)c(F)c2)CC(C)(C)N1 | 0
32 | CN1CCC(NC(=O)C(=O)Nc2ccc(Cl)c(F)c2)CC1 | 0.1
33 | CCCN1CCC(NC(=O)C(=O)Nc2ccc(Cl)c(F)c2)CC1 | 0.2
34 | CC(C)N1CCC(NC(=O)C(=O)Nc2ccc(Cl)c(F)c2)CC1 | 0
35 | CC(C)(C)OC(=O)N1CCC(NC(=O)C(=O)Nc2ccc(Cl)c(F)c2)CC1 | 0
36 | O=C(Nc1ccc(Cl)c(F)c1)C(=O)NC1CCN(C(=O)c2ccccc2)CC1 | 0
37 | O=C(NCC1CCNCC1)C(=O)Nc1ccc(Cl)c(F)c1 | 0
38 | CN1CCC(CNC(=O)C(=O)Nc2ccc(Cl)c(F)c2)CC1 | 0.3
39 | CC1(C)CC(NC(=O)C(=O)Nc2ccc(Cl)c(F)c2)CC(C)(C)C1 | 0.1

Row | SMILES | fold change (FC)
40 | CC1(C)C2CCC1(C)C(NC(=O)C(=O)Nc1ccc(Cl)c(F)c1)C2 (centres undefined) | 0
41 | CC1(C)CC(NC(=O)C(=O)Nc2ccc(Cl)c(F)c2)CC(C)(C)O1 | 0
42 | CN1CCCC(NC(=O)C(=O)Nc2ccc(Cl)c(F)c2)C1 (centres undefined) | 0.7
43 | CN1CCCC(CNC(=O)C(=O)Nc2ccc(Cl)c(F)c2)C1 (centres undefined) | 0.3
44 | CC(C)N1CCCCC1CCNC(=O)C(=O)Nc1ccc(Cl)c(F)c1 (centres undefined) | 0
45 | Cc1n[nH]c(C)c1CNC(=O)C(=O)Nc1ccc(Cl)c(F)c1 | 0.1
46 | O=C(Nc1ccc(Cl)c(F)c1)C(=O)NC1CCc2[nH]ncc2C1 (centres undefined) | 0
47 | O=C(NC[C@@]12CCC[C@@H]1CNC2)C(=O)Nc1ccc(Cl)c(F)c1 | 0
48 | O=C(NCC1NCCc2ccccc21)C(=O)Nc1ccc(Cl)c(F)c1 (centres undefined) | 0.6
49 | CCN1CCCC1CNC(=O)C(=O)Nc1ccc(Cl)c(F)c1 (centres undefined) | 0
50 | O=C(Nc1ccc(Cl)c(F)c1)C(=O)N[C@@H]1CCN(Cc2ccccc2)C1 | 0
51 | O=C(Nc1ccc(Cl)c(F)c1)C(=O)NC1CCNC2(CCC2)C1 (centres undefined) | 2.6
52 | C[C@@H]1CCC[C@H](C)N1CCNC(=O)C(=O)Nc1ccc(Cl)c(F)c1 | 0.2
53 | O=C(NCC1CCCN(CCO)C1)C(=O)Nc1ccc(Cl)c(F)c1 (centres undefined) | 0
54 | CC1(C)O[C@@H](CN)[C@H](CNC(=O)C(=O)Nc2ccc(Cl)c(F)c2)O1 | 1.5
